Results: ChEMBL document CHEMBL1154824, “Synthesis and biological activity of derivatives of the marine quinone avarone” (Eur J Med Chem, 2010)
pIC50: −log10 of the molar value. ≈ marks a conversion by molar mass, not a printed value. Calls of active or inactive are those of the source. No cut-off for these calls is given here.

Assays:
[1] = test system: Escherichia coli; experiment: Antibacterial activity against Escherichia coli ATCC 35218 by serial dilution method; assay type: functional
[2] = test system: HeLa; experiment: Cytotoxicity against human HeLa cells assessed as decrease in total cellular protein by kenacid blue R binding method; assay type: functional, cell-based
[3] = test system: Artemia salina; experiment: Toxicity against freshly hatched nauplii of brine shrimp after 24 hrs; assay type: organism-based; details: in vivo
[4] = test system: Staphylococcus aureus; experiment: Antibacterial activity against Staphylococcus aureus ATCC 25923 by serial dilution method; assay type: functional
[5] = test system: K562; experiment: Cytotoxicity against human K562 cells by MTT assay; assay type: functional, cell-based
[6] = Cytotoxicity against human Fem-X cells assessed as decrease in total cellular protein by kenacid blue R binding method; assay type: functional, cell-based
[7] = test system: PBMC; experiment: Cytotoxicity against human PBMC cells by MTT assay; assay type: cell-based
[8] = test system: PBMC; experiment: Cytotoxicity against human phytohemagglutininin-stimulated PBMC cells assessed as growth inhibition by MTT assay; assay type: cell-based
[9] = test system: CCRF-CEM; experiment: Cytotoxicity against human CCRF-CEM cells after 48 hrs by sulforhodamine B assay; assay type: functional
Summary of the method: (§1)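 Tested at NIH-NCI against the 60 human tumor cell line panel. Each line was exposed to at least five concentrations for 48 h. Growth and survival were read by the sulforhodamine test.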

[10] = Cytotoxicity against human colon cancer cells after 48 hrs by sulforhodamine B assay; assay type: functional; details: Cancer cell lines; summary of the method: as §1
[11] = test system: RPMI-8226; experiment: Cytotoxicity against human RPMI8226 cells after 48 hrs by sulforhodamine B assay; assay type: functional; details: RPMI-8226, 48 h; summary of the method: as §1
[12] = test system: LOX IMVI; experiment: Cytotoxicity against human LOXIMVI cells after 48 hrs by sulforhodamine B assay; assay type: functional; summary of the method: as §1
[13] = test system: T47D; experiment: Cytotoxicity against human T47D cells after 48 hrs by sulforhodamine B assay; assay type: functional; summary of the method: as §1
[14] = test system: SK-MEL-2; experiment: Cytotoxicity against human SK-MEL-2 cells after 48 hrs by sulforhodamine B assay; assay type: functional; details: SK-MEL-2, 48 h; summary of the method: as §1
[15] = test system: NCI-H23; experiment: Cytotoxicity against human NCI-H23 cells after 48 hrs by sulforhodamine B assay; assay type: functional; details: NCI-H23, 48 h; summary of the method: as §1
[16] = test system: MDA-MB-435; experiment: Cytotoxicity against human MDA-MB-435 cells after 48 hrs by sulforhodamine B assay; assay type: functional; details: MDA-MB-435, 48 h; summary of the method: as §1
[17] = test system: IGROV-1; experiment: Cytotoxicity against human IGROV1 cells after 48 hrs by sulforhodamine B assay; assay type: functional; details: IGROV-1, 48 h; summary of the method: as §1
[18] = test system: MCF7; experiment: Cytotoxicity against human MCF7 cells after 48 hrs by sulforhodamine B assay; assay type: functional; details: MCF7, 48 h; summary of the method: as §1
[19] = test system: RXF 393; experiment: Cytotoxicity against human RXF393 cells after 48 hrs by sulforhodamine B assay; assay type: functional; details: RXF 393, 48 h; summary of the method: as §1
[20] = Cytotoxicity against human prostate cancer cells after 48 hrs by sulforhodamine B assay; assay type: functional; details: Cancer cell lines; summary of the method: as §1
[21] = Cytotoxicity against human CNS cancer cells after 48 hrs by sulforhodamine B assay; assay type: functional; details: Cancer cell lines; summary of the method: as §1
[22] = test system: HOP-92; experiment: Cytotoxicity against human HOP92 cells after 48 hrs by sulforhodamine B assay; assay type: functional; details: HOP-92, 48 h; summary of the method: as §1
[23] = test system: K562; experiment: Cytotoxicity against human K562 cells after 48 hrs by sulforhodamine B assay; assay type: functional; details: K562, 48 h; summary of the method: as §1
[24] = test system: MOLT-4; experiment: Cytotoxicity against human MOLT4 cells after 48 hrs by sulforhodamine B assay; assay type: functional; details: MOLT-4, 48 h; summary of the method: as §1
[25] = test system: Human immunodeficiency virus; experiment: Antiviral activity against HIV infected in human T4 lymphocytes assessed as protection from HIV-induced cytopathogenicity at 2 uM; assay type: functional
[26] = Cytotoxicity against human T4 lymphocytes

| SMILES | MIC [1] | pIC50 [2] | LC50 [3] | MIC [4] | pIC50 [5] | pIC50 [6] | pIC50 [7] | pIC50 [8] | also measured |
| --- | --- | --- | --- | --- | --- | --- | --- | --- | --- |
| CCCCSC1=CC(=O)C(C[C@]2(C)[C@@H](C)CC[C@]3(C)C(C)=CCC[C@@H]23)=CC1=O | inactive | 4.60 | 0.92 ppm | 25 µg/mL (≈ 62.4 µM) | 4.90 | 4.61 |  |  |  |
| CC1=CCC[C@H]2[C@](C)(CC3=CC(=O)C(SC(C)(C)C)=CC3=O)[C@@H](C)CC[C@]12C | inactive | 4.43 | 0.89 ppm | 50 µg/mL (≈ 125 µM) | 4.59 | 4.42 | 4.66 | 4.68 |  |
| CCCSC1=CC(=O)C(C[C@]2(C)[C@@H](C)CC[C@]3(C)C(C)=CCC[C@@H]23)=CC1=O | inactive | 4.01 | 0.2 ppm | 50 µg/mL (≈ 129 µM) | 4.34 | 4.05 |  |  |  |
| CC1=CCC[C@H]2[C@](C)(CC3=CC(=O)C4=C(SCCS4)C3=O)[C@@H](C)CC[C@]12C | 100 µg/mL (≈ 248 µM) | < 4.00 | 2045 ppm | inactive | 4.04 | 4.12 |  |  | GI50 [9]: 11 µM; GI50 [10]: > 10 µM; GI50 [11]: 14.1 µM; GI50 [12]: 11.2 µM; GI50 [13]: > 100 µM; GI50 [14]: 1.7 µM; GI50 [15]: 13.2 µM; GI50 [16]: 8.13 µM; GI50 [17]: 32.4 µM; GI50 [18]: 20.4 µM; GI50 [19]: 18.6 µM; GI50 [20]: > 10 µM; GI50 [21]: > 10 µM; GI50 [22]: 31.6 µM; GI50 [23]: 20 µM; GI50 [24]: 21.4 µM |
| CCCCCCCCSC1=CC(=O)C(C[C@]2(C)[C@@H](C)CC[C@]3(C)C(C)=CCC[C@@H]23)=CC1=O | 25 µg/mL (≈ 54.7 µM) | < 4.00 | Not Active | inactive | < 4.00 | < 4.00 |  |  |  |
| CC1=CCC[C@H]2[C@](C)(CC3=CC(=O)C=CC3=O)[C@@H](C)CC[C@]12C [AVARONE] | 25 µg/mL (≈ 80 µM) | 4.57 | 0.14 ppm | 6.25 µg/mL (≈ 20 µM) | 5.31 | 4.62 | 5.32 | 5.35 |  |
| COC1=CC(=O)C=C(C[C@]2(C)[C@@H](C)CC[C@]3(C)C(C)=CCC[C@@H]23)C1=O | 50 µg/mL (≈ 146 µM) | 4.88 | 0.02 ppm | 25 µg/mL (≈ 73 µM) | 5.68 | 5.01 | 5.23 | 5.26 |  |
| CNC1=CC(=O)C(C[C@]2(C)[C@@H](C)CC[C@]3(C)C(C)=CCC[C@@H]23)=CC1=O | inactive | 4.90 | 0.34 ppm | inactive | 5.03 | 5.62 | < 4.00 | < 4.00 |  |
| CC1CCC[C@H]2[C@](C)(CC3=CC(=O)C(Cl)=CC3=O)[C@@H](C)CC[C@]12C (stereo not given in full) | 25 µg/mL (≈ 71.7 µM) | 4.47 | 0.65 ppm | 50 µg/mL (≈ 143 µM) | 4.95 | 4.49 |  |  |  |
| CC1=CCC[C@H]2[C@](C)(Cc3cc(O)ccc3O)[C@@H](C)CC[C@]12C [AVAROL] | inactive | 4.71 | 0.18 ppm | 12.5 µg/mL (≈ 39.7 µM) | 5.14 | 4.66 | 5.52 | 5.49 |  |
| C[C@H]1c2cccc(O)c2C(=O)C2=C(O)[C@]3(O)C(=O)C(C(N)=O)=C(O)[C@@H](N(C)C)[C@@H]3[C@@H](O)[C@@H]21.O [DOXYCYCLINE] | 2 µg/mL |  |  | 4 µg/mL |  |  |  |  |  |
| CC1=CCC[C@H]2[C@](C)(CC3=CC(=O)C(SCC(C)C)=CC3=O)[C@@H](C)CC[C@]12C | 25 µg/mL (≈ 62.4 µM) | 4.01 | 0.17 ppm | 50 µg/mL (≈ 125 µM) | 4.41 | 4.05 |  |  | GI50 [9]: 1.35 µM; GI50 [10]: > 10 µM; GI50 [11]: 3.8 µM; GI50 [12]: 4.07 µM; GI50 [13]: 2.63 µM; GI50 [14]: 20.9 µM; GI50 [15]: 5.5 µM; GI50 [16]: 15.5 µM; GI50 [17]: 10 µM; Activity [25]: 28.5%; GI50 [18]: 7.24 µM; GI50 [19]: 6.76 µM; Activity [26]: Toxic; GI50 [20]: > 10 µM; GI50 [21]: > 10 µM; GI50 [22]: 4.79 µM; GI50 [23]: 4.47 µM; GI50 [24]: 2.29 µM |
| CC1=CCC[C@H]2[C@](C)(CC3=CC(=O)C=C(Sc4ccccc4)C3=O)[C@@H](C)CC[C@]12C | inactive | 4.26 | 32.33 ppm | 12.5 µg/mL (≈ 29.7 µM) | 4.76 | 4.38 |  |  |  |
| CC1=CCC[C@H]2[C@](C)(CC3=CC(=O)C(Sc4ccccc4)=CC3=O)[C@@H](C)CC[C@]12C | inactive | 4.35 | 30.21 ppm | 12.5 µg/mL (≈ 29.7 µM) | 4.82 | 4.37 | 5.00 | 4.95 | GI50 [9]: 3.89 µM; GI50 [10]: > 10 µM; GI50 [11]: 20.4 µM; GI50 [12]: 13.5 µM; GI50 [13]: 20.4 µM; GI50 [14]: 20 µM; GI50 [15]: 14.8 µM; GI50 [16]: 17 µM; GI50 [17]: 16.2 µM; Activity [25]: 12.5%; GI50 [18]: 22.4 µM; GI50 [19]: 16.2 µM; Activity [26]: Toxic; GI50 [20]: > 10 µM; GI50 [21]: > 10 µM; GI50 [22]: 17 µM; GI50 [23]: 19.5 µM; GI50 [24]: 2.57 µM |
| CC1=CCC[C@H]2[C@](C)(CC3=CC(=O)C(SC(C)C)=CC3=O)[C@@H](C)CC[C@]12C | inactive | 4.17 | 0.44 ppm | inactive | 4.32 | 4.07 |  |  |  |
